Compound activity deposited in PubChem BioAssay by Sanford-Burnham Center for Chemical Genomics.
MT1-MMP act inh = blocks activation of human MT1-MMP | AID 651647 | GFP/RFP ratio change, % at 20 µM | HT1080 RFP-PRO-GFP cells, GFP/RFP ratio fluorescence, overnight; percent of plate control window, DMSO zero | P50281 | actives 0.061% (n = 360,000);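 active = GFP/RFP ratio change of at least 30% with cell ATP level not reduced by more than half and red fluorescence within 50% of control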
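Test system: HT1080 cells expressing an RFP-PRO-GFP fluorescent reporter construct / Compound dosing: single-point 20 µM compound, 1% DMSO / Schedule: cells overnight before dosing, compound overnight, 37 °C, 5% CO2 / Evaluation: GFP/RFP fluorescence ratio / Control set: DMSO and RFP-L50D-GFP cell wells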
SKN-1 inh = C. elegans SKN-1 inhibition; AID 624304; C. elegans VP596 Pgst-4::GFP/RFP ratio, acrylamide-induced, 24 h; inhibition, % at 21.8 µM; actives 0.49% (n = 360,000);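 active = interference check ratio from 0.5 to 1.5 plus GFP to RFP signal ratio inhibition reaching or exceeding a fixed threshold, cut at about 30% in these data, passing the limit was not always enough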
Rpn11 inh = inhibitors of human proteasome Rpn11 | O00487 | human 26S proteasome, Ub4-pepOG fluorescence polarization; 20S core pre-blocked with epoxomicin | inhibition, % at 20 µM | actives 0.59% (n = 360,000) | AID 588493;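 active = inhibition at 20 µM, scaled to each plate's controls, above about 33%, limit read from the data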
DNMT1 block = DNMT1 (human) enzyme inhibition; AID 588458; inhibition (reported as % activation of signal), % at 10 µM; DNMT1 molecular beacon, Hinp1I cleavage, fluorescence; actives 0.83% (n = 360,000); in the data active = inhibition above about 50%
CSN deneddyl inh = blocks human CSN-mediated cullin deneddylation. Q92905. Purified CSN, SCF-Nedd8-OG deneddylation, fluorescence polarization. inhibition, % at 12.5 µM. actives 0.38% (n = 360,000);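 active = pattern-corrected inhibition above about 35%, with an unprinted fluorescence ratio check between 0.5 and 1.5, limit read from the data, passing the limit was not always enough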;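 note: 0% = enzyme with substrate and 100% = substrate without enzyme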
Target sequence (Q92905 whole entry, looked up, one chain of several): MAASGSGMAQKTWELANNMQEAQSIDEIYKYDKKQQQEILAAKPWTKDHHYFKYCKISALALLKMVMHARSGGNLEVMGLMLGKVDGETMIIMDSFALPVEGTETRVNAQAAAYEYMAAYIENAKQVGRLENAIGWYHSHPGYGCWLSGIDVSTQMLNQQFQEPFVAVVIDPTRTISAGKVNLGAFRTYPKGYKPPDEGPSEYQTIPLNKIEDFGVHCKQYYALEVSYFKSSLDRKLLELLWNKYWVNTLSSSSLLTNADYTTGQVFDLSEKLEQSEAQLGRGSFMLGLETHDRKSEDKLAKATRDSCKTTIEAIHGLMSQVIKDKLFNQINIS
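Assay system: purified human Csn5 enzyme expressed in HEK293T cells; Input: 0.24 nM Csn5 enzyme, final concentration; Reagent: 10 nM SCFSkp2-Nedd8OG; Compound dosing: 12.5 µM single point; Times: reaction 90 min, room temperature; Technique: fluorescence polarization readout.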
SUMO1-SIM PPI = modulators of human SUMO1-mediated protein-protein interactions | SUMO1 binding to a labelled peptide, TR-FRET, 1 h | inhibition, % at 20 µM | actives 0.33% (n = 360,000) | AID 602429; in the data active = inhibition above about 37%
Target sequence (P63165 whole entry, looked up): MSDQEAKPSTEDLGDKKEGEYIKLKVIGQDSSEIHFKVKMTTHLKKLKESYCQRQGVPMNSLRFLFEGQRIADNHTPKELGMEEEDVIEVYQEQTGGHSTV
* = called active by the depositor; . = not tested or not shown; + = active, no number. Rows were chosen to be rich in hits. Some 2.3% of all compounds tested hit in one or more screens of this group.

SMILES | MT1-MMP act inh | SKN-1 inh | Rpn11 inh | DNMT1 block | CSN deneddyl inh | SUMO1-SIM PPI
O=[N+]([O-])c1nn(-c2ccc(Cl)cc2)n(O)c1=NCc1cccnc1 | 0 | 34 | 1 | -2 | 0 | -28
Cc1c(C(=O)OCCOC(C)C)[nH]c2c1C(=O)CC(c1ccco1)C2 (stereo unspecified) | 16 | 16 | -11 | 32 | 12 | 15
O=C1/C(=C\c2ccc(O)cc2)SC(=S)N1Cc1ccccc1 | -151 | -1 | . | -4 | 96 | -14
Cc1ccc(NC2=Nc3ccccc3N3C2=Nc2c(c(C)nn2-c2ccccc2)C3c2ccc(O)c(O)c2)cc1 (stereo unspecified) | -4 | 36* | 21 | -7 | -2 | -1
CCc1ncn(CCc2ccccc2OC)c1C(C)C | 0 | -17 | . | . | 0 | 4
Clc1ccc(-c2nc3cc(CN4CCCCC4)ccc3o2)cc1 | 0 | 77* | -9 | 2 | 3 | 5
COc1ccc(-c2ccc(-c3noc(-c4ccco4)n3)c(OC)n2)cc1 | -4 | 6 | 26 | 0 | 3 | 3
Nc1nn(-c2cccc(F)n2)cc1-c1ccccc1 | -2 | 2 | -4 | 2 | 1 | 47*
CCCn1cnnc1CNC(=O)[C@H]1O[C@@H](n2ccc(=O)[nH]c2=O)[C@H](O)[C@@H]1O | -1 | 6 | 8 | -1 | 1 | 6
CCNC(=O)C1(C)CCN(Cc2ccc(C#N)cc2)C1 (stereo unspecified) | -1 | 16 | -2 | 3 | 2 | -1
COc1ccc(COC[C@H](C)[C@H](O)[C@@H](C)[C@H]2OC(=O)[C@@H]2C)cc1 | 3 | 7 | 6 | -2 | 0 | 38*
CC(C)c1ccc(NC(=O)NCc2cccnc2)cc1 | 3 | 39* | 1 | -8 | 0 | 1
O=C(Nc1ccc(Cl)cc1Cl)c1ccc(Br)o1 | 1 | 36* | 1 | 1 | -5 | 0
Cn1ccc2c(-c3ccc4c(c3)OCCO4)cc3c(c21)C1CCC3C1 (stereo unspecified) | -4 | 3 | 1 | -5 | 117* | -22
OCCNc1nc(-c2ccccc2)c2cc(Br)ccc2n1 | -1 | 6 | 3 | 1 | 1 | -13
Cc1[nH]c2ccccc2c1SCCN | -4 | 9 | 9 | -47 | -1 | -1
Cc1nc(Oc2ccccc2)c2oc3ccccc3c2n1 | 1 | 38* | 2 | -2 | 8 | 7
COc1ccc(NC(=O)CNC(=O)Cc2cccc3ccccc23)cc1 | -2 | 7 | 0 | 1 | 37* | 3
Fc1ccc(-c2cn3cc(C(F)(F)F)cc(Cl)c3n2)cc1 | 0 | 35* | -1 | -4 | -2 | -6
O=C(O)c1c(Cl)cccc1Nc1ccccc1 | 1 | 10 | 3 | -1 | 3 | 7
CCN(CC)c1ccc(C=C2C(=O)OC(C)(C(C)(C)C)OC2=O)cc1 (stereo unspecified) | 0 | 31 | . | 5 | 19 | -26
O=C(COc1ccc(Cl)cc1Cl)Nc1ccc(-c2ccc(N3CCOCC3)nn2)cc1 | -7 | -3 | 3 | 2 | -1 | 55*
CCOC(=O)C1=CCN(S(=O)(=O)c2ccccc2Cl)C1c1cccc(F)c1 (stereo unspecified) | . | -1 | 0 | -5 | -3 | 8
CCN1CCc2c(sc(NC(=S)NC(=O)c3ccccc3)c2C#N)C1 | -30 | 25 | 19 | -5 | 48* | -1
COCCN1C(=O)CC(NNC(=O)c2ccc(S(=O)(=O)N3CCCC3)cc2)C1=O (stereo unspecified) | 0 | 101* | -4 | -5 | 14 | -1
SMILES | MT1-MMP act inh | SKN-1 inh | Rpn11 inh | DNMT1 block | CSN deneddyl inh | SUMO1-SIM PPI
CCCSc1nc2sc3c(c2c(=O)[nH]1)CC(C)CC3 (stereo unspecified) | -6 | 3 | 4 | 6 | -11 | 2
Cc1cnc(C(=O)N(CCCn2ccnc2)C2C(=O)Nc3ccccc3N=C2c2ccccc2)cn1 (stereo unspecified) | 4 | 37* | 15 | -7 | 0 | 4
Cn1c(=O)c(N)c2c3c(c(Br)ccc31)C(=O)c1ccccc1-2 | -138 | -73 | -191 | 155* | -79 | -44
COc1cccc(-c2cnc3c(NC(C)=O)cc(-c4cccc(C(=O)NCCO)c4)cn23)c1 | 4 | 2 | -4 | -7 | 2 | -13
CC(C)OCCCNC(=O)C1CCN(S(=O)(=O)N2CCCCC2)CC1 | 0 | -11 | -4 | -1 | 4 | 0
CC(C)(C)NC(=O)C(C1CC1)n1c(=O)c(-c2ccco2)nc2ccccc21 (stereo unspecified) | -5 | 5 | . | . | 3 | -11
COc1ccccc1OCCn1nc2ccccc2c1OC | 14 | -5 | . | . | -3 | -5
CN(CC(=O)Nc1c(Cl)cccc1Cl)C(=O)CCC(=O)c1ccccc1 | -2 | 7 | 3 | 3 | 1 | -10
O=C(Nc1ccccc1N1CCCC1)c1cccc(-c2cc3ccccc3oc2=O)c1 | 2 | 1 | 12 | 3 | 2 | -2
Cn1nnnc1Sc1ncnc2scc(-c3ccc(Br)cc3)c12 | 2 | -8 | 4 | 4 | 14 | -13
O=C(NCc1ccco1)c1ccc(CS(=O)(=O)c2cccc(C(F)(F)F)c2)o1 | 6 | 4 | -6 | -1 | -2 | 55*
c1ccc(-c2ccc(-c3ccncn3)cc2)cc1 | 0 | 56* | 3 | 5 | 4 | -2
CCN(CC(=O)Nc1c(F)cccc1F)C(=O)/C=C/c1ccc2ccccc2n1 | -4 | 0 | . | 102* | 61 | 77*
O=C(NN1C(=O)CSC1=S)C(=O)NN1C(=O)CSC1=S | 4 | -11 | 16 | 58* | 2 | 40*
Cc1ccc2oc(NC3=NC4(CCCC4)C4=C(CCCC4=O)N3)nc2c1 | -33 | -7 | 3 | 3 | 2 | 5
CCCCCCCCCCCCCCCC[N+](C)(C)CCN(Cc1ccc(OC)cc1)c1ncccn1 | -23 | 59* | 77* | -168 | 23 | 13
CC1(C)Cc2cccc(OC(=O)NC3CCCCC3)c2O1 | 2 | 4 | . | . | -3 | 0
